This note sets out measurements from ChEMBL document CHEMBL1155754, “Samioside, a new phenylethanoid glycoside with free-radical scavenging and antimicrobial activities from Phlomis samia” (J Nat Prod, 2001).

Converted amounts (≈) assume the structure as drawn.

Holding throughout (assay type): functional
Assay [1] concerns Radical scavenging activity. The assay can be described thus: Antioxidant activity assessed as DPPH free radical scavenging activity after 30 mins. Further details: concentration or dose not given beside the values. In short, it runs like this: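 Sample mixed with DPPH in ethanol and left 30 min at 37 °C. Optical density read at 515 nm. Ethanol replaced DPPH for the blank and DMSO replaced sample for the control. IC50 (amount scavenging 50% of DPPH) came from regression of average percent DPPH reduction against concentration, over three separate tests.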

Assay [2] deals with Staphylococcus epidermidis. The assay can be described thus: Antimicrobial activity against Staphylococcus epidermidis ATCC 12228 by disk diffusion method. Summed up: (§1)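 Bauer-Kirby disk diffusion against the listed ATCC bacterial and Candida strains. Growth inhibition read as zone of inhibition diameter (mm). Three repeat experiments, reported as averages.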
In assay [3] the test system is Staphylococcus aureus. Nature of the assay: Antimicrobial activity against Staphylococcus aureus ATCC 25923 by agar dilution method. Summed up:
(§2)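 Agar dilution against the listed ATCC bacterial strains. MIC taken as the lowest concentration preventing visible growth.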

Assay [4] relates to Pseudomonas aeruginosa. The assay can be described thus: Antimicrobial activity against Pseudomonas aeruginosa ATCC 27853 by agar dilution method. In short, it runs like this:
as §2

The test system of assay [5] is Pseudomonas aeruginosa. The assay can be described thus: Antimicrobial activity against Pseudomonas aeruginosa ATCC 27853 by disk diffusion method. In short, it runs like this: as §1
Assay [6] has as its system Escherichia coli. The assay can be described thus: Antimicrobial activity against Escherichia coli ATCC 25922 by disk diffusion method. In short, it runs like this:
as §1

Assay [7] has as its system Staphylococcus aureus. Nature of the assay: Antimicrobial activity against Staphylococcus aureus ATCC 25923 by disk diffusion method. In short, it runs like this: as §1
Assay [8] deals with Enterobacter cloacae. The assay can be described thus: Antimicrobial activity against Enterobacter cloacae ATCC 13047 by disk diffusion method. In short, it runs like this: as §1
Assay [9] has as its system Klebsiella pneumoniae. The assay can be described thus: Antimicrobial activity against Klebsiella pneumoniae ATCC 13883 by agar dilution method. Summed up: as §2
Assay [10] has as its system Staphylococcus epidermidis. Nature of the assay: Antimicrobial activity against Staphylococcus epidermidis ATCC 12228 by agar dilution method. Summed up: as §2
Assay [11] deals with Enterobacter cloacae. The assay can be described thus: Antimicrobial activity against Enterobacter cloacae ATCC 13047 by agar dilution method. Summed up:
as §2

The subject of assay [12] is Escherichia coli. The assay can be described thus: Antimicrobial activity against Escherichia coli ATCC 25922 by agar dilution method. In short, it runs like this: as §2
Assay [13] has as its system Klebsiella pneumoniae. Nature of the assay: Antimicrobial activity against Klebsiella pneumoniae ATCC 13883 by disk diffusion method. In short, it runs like this: as §1
The next assay concerns Candida tropicalis. The assay can be described thus: Antimicrobial activity against Candida tropicalis ATCC 13801 by disk diffusion method. In short, it runs like this:
as §1

The subject of another assay is Candida albicans. The assay can be described thus: Antimicrobial activity against Candida albicans ATCC 10231 by disk diffusion method. In short, it runs like this:
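Bauer-Kirby disk diffusion against Candida albicans ATCC 10231; experiments repeated three times, results expressed as average values (zone of inhibition).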

Another assay concerns Nakaseomyces glabratus. The assay can be described thus: Antimicrobial activity against Candida glabrata ATCC 28838 by disk diffusion method. In short, it runs like this: as §1

In the case of `COc1cc(-c2cc(=O)c3c(O)cc(O)cc3o2)ccc1O`, the Activity in assay [1] was below 40%.

For `CCN[C@@H]1C[C@H](N)[C@@H](O[C@H]2OC(CN)=CC[C@H]2N)[C@H](O)[C@H]1O[C@H]1OC[C@](C)(O)[C@H](NC)[C@H]1O` [NETILMICIN], the “inhibition zone (IZ)” value in [2] is given as 24 mm; with Pseudomonas aeruginosa [5] it was 20 mm; in the assay with Escherichia coli [6], 23 mm; in the assay with Staphylococcus aureus [7], 22 mm; in the assay with Enterobacter cloacae [8], 22 mm; in the assay on Klebsiella pneumoniae [13] it was 25 mm. In addition, the minimal inhibitory concentration (MIC) is 4 µg/mL (≈ 8.41 µM) against Staphylococcus aureus [3]; 8.8 µg/mL (≈ 18.5 µM) in the assay on Pseudomonas aeruginosa [4]; 8 µg/mL (≈ 16.8 µM) with Klebsiella pneumoniae [9]; 4 µg/mL (≈ 8.41 µM) in [10]; 8 µg/mL (≈ 16.8 µM) with Enterobacter cloacae [11]; 10 µg/mL (≈ 21 µM) against Escherichia coli [12].

Consider `COc1ccc(-c2oc3cc(O)cc(O)c3c(=O)c2OC)cc1`, for which the Activity in [1] was below 40%.

`C[C@@H]1[C@H](O)[C@@H](C)/C=C/C=C/C=C/C=C/C=C/C=C/C=C/[C@H](O[C@@H]2O[C@H](C)[C@@H](O)[C@H](N)[C@@H]2O)C[C@@H]2O[C@](O)(C[C@@H](O)C[C@@H](O)[C@H](O)CC[C@@H](O)C[C@@H](O)CC(=O)O[C@H]1C)C[C@H](O)[C@H]2C(=O)O` [AMPHOTERICIN B]: the “inhibition zone (IZ)” value worked out at 22 mm in the assay on Candida tropicalis, 20 mm with Candida albicans and 24 mm in the assay on Nakaseomyces glabratus.

Take `O=C(O)/C=C/c1ccc(O)c(O)c1` [CAFFEIC ACID]: the IC50 in assay [1] amounted to 66.7 µM.

Consider `C[C@@H]1O[C@@H](O[C@@H]2[C@@H](O)[C@H](OCCc3ccc(O)c(O)c3)O[C@H](CO)[C@H]2OC(=O)/C=C/c2ccc(O)c(O)c2)[C@H](O)[C@H](O)[C@H]1O` [ACETOSIDE], for which 400 µg/mL (≈ 640 µM) was the least that counted as inhibitory against Staphylococcus aureus [3] (MIC). Besides, in assay [1], the Activity is above 70% and the IC50 turned out to be 48.9 µM.

For the compound `O=c1cc(-c2ccc(O)cc2)oc2cc(O)cc(O)c12`, in assay [1], the Activity was below 40%.

As to `O=C(O)c1cc(O)c(O)c(O)c1` [GALLIC ACID], the IC50 in assay [1] was 17.6 µM.

For `C[C@@H]1O[C@@H](O[C@@H]2[C@@H](O)[C@H](OCCc3ccc(O)c(O)c3)O[C@H](CO)[C@H]2OC(=O)/C=C/c2ccc(O)c(O)c2)[C@H](O)[C@H](O)[C@H]1O[C@@H]1OC[C@](O)(CO)[C@H]1O` [SAMIOSIDE], the “inhibition zone (IZ)” value in assay [2] is given as 16 mm; with Candida tropicalis, 10 mm; with Pseudomonas aeruginosa [5], 10 mm; in the assay on Candida albicans it was 8 mm; in the assay with Escherichia coli [6] it was 15 mm; with Staphylococcus aureus [7], 12 mm. The results for the “inhibition zone (IZ)” value with Enterobacter cloacae [8], with Klebsiella pneumoniae [13] and in the assay on Nakaseomyces glabratus were 10 mm, 11 mm and 11 mm, respectively. Further, the MIC in the assay on Staphylococcus aureus [3] came to 460 µg/mL (≈ 608 µM); in the assay on Pseudomonas aeruginosa [4], 850 µg/mL (≈ 1120 µM); in the assay on Klebsiella pneumoniae [9] it was 790 µg/mL (≈ 1040 µM); in assay [10], 480 µg/mL (≈ 634 µM); in the assay with Enterobacter cloacae [11] it was 890 µg/mL (≈ 1180 µM); against Escherichia coli [12] it was 520 µg/mL (≈ 687 µM). In [1], the Activity is above 70%. The IC50 in assay [1] was 23.8 µM.
